The record followed here is ChEMBL document CHEMBL1148636, “Novel analogues of degarelix incorporating hydroxy-, methoxy-, and pegylated-urea moieties at positions 3, 5, 6 and the N-terminus. Part III” (J Med Chem, 2006).

In brackets after ≈: the same amount, converted by molar mass. Activity calls are given as the source filed them. The rule behind the calls is not given here. Numbered stars: 1 amine (or outer) side, 2 acyl side, 3 side chain; on linkers, the order of the positions; unused ones are H or OH. Square brackets hold non-standard residues; d marks the D form. Side chains are listed from the residue outwards. Peptide text beside a SMILES is read from it. * marks the point of attachment. dPhe(4-NHCONH2) = NC(=O)Nc1ccc(C[C@@H](N)C(=O)O)cc1; Dihydroorotyl(S) = O=C1C[C@@H](C(=O)*)NC(=O)N1; dPhe(4-NH2) = Nc1ccc(C[C@@H](N)C(=O)O)cc1; dPhe(4-Cl) = N[C@H](Cc1ccc(Cl)cc1)C(=O)O; Phe(4-NH2) = Nc1ccc(C[C@H](N)C(=O)O)cc1; d2Nal = N[C@H](Cc1ccc2ccccc2c1)C(=O)O; Lys(iPr) = CC(C)NCCCC[C@H](N)C(=O)O; NHCH2CH2OCH2CH2OEt = CCOCCOCCN*; d3Pal = N[C@H](Cc1cccnc1)C(=O)O; Methoxycarbamoyl = CONC(=O)*; CO = O=C([*:1])[*:2]

Assay [1] concerns the target T1, Gonadotropin-releasing hormone receptor (Homo sapiens, UniProt P30968).
T1 sequence (P30968 whole entry): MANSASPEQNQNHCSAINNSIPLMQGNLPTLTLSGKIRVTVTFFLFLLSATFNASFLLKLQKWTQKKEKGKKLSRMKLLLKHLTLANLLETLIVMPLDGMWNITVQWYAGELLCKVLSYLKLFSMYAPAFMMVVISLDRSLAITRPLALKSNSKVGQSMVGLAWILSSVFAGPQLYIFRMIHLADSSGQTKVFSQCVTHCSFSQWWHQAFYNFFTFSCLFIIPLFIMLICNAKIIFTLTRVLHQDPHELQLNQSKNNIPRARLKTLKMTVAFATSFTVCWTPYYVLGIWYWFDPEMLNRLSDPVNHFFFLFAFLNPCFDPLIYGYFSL
Put plainly: Antagonist activity at human GnRH receptor expressed in HEK293 cells as inhibition of GnRH-induced LH secretion by reporter gene assay. It is filed as functional, cell-based. In a few lines:
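HEK293 cells stably expressing cloned human GnRH receptor plus luciferase reporter under LH alpha subunit promoter; plated 5 × 10^4 cells/well, overnight 37 °C. Compounds in 1% DMSO, 11 half-log concentrations in duplicate, 10 min preincubation, then GnRH 1 nM final, ≥5 h at 37 °C; luminescence read. Percent of control fitted to IC50; geometric mean of ≥2 independent experiments.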
In general terms: In a reporter assay the amount or activity of a reporter protein is the signal.

For assay [2], the system named is Rattus norvegicus. Put plainly: Inhibition of GnRH-induced LH secretion in Sprague-Dawley rat at 50 ug, sc for 72 hrs. It counts as functional. In a few lines:
(§1)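 Male rats castrated ten days earlier (≥5 per group) injected sc with 50 μg peptide in 50 μL 5% mannitol (0.6% DMSO in the stock); vehicle controls run alongside. Tail-tip blood taken pre-dose and at 3, 72, 96, 120, 144, 168 and sometimes 192 h; plasma LH by RIA, all samples of one experiment in the same assay; >80% inhibition scored.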

Assay [3] deals with Mast cell (Rattus norvegicus). Put plainly: Histamine release in mast cells by ELISA. For orientation: An ELISA detects its analyte on a solid surface through an enzyme-linked reagent.
For assay [4], the system named is Rattus norvegicus. Put plainly: Antiovulatory activity in rat at 2 ug, sc. It counts as functional, organism-based. The procedure, abridged:
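Cycling rats (250-300 g) given peptide 2 μg in 200 μL saline or 5% DMSO in saline sc at noon on proestrus; scored as number of rats ovulating over total treated (8 per group).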

Assay [5] concerns Rattus norvegicus. Briefly: Inhibition of GnRH-induced LH secretion in Sprague-Dawley rat at 50 ug, sc for 120 hrs. It is filed as functional. In a few lines: as §1
Assay [6] has as its system Rattus norvegicus. Briefly: Inhibition of GnRH-induced LH secretion in Sprague-Dawley rat at 50 ug, sc for 3 hrs. It counts as functional. In a few lines:
as §1

For assay [7], the system named is Rattus norvegicus. Put plainly: Inhibition of GnRH-induced LH secretion in Sprague-Dawley rat at 50 ug, sc for 96 hrs. It is filed as functional. In a few lines: as §1

`CONC(=O)Nc1ccc(C[C@H](NC(=O)[C@H](CO)NC(=O)[C@@H](Cc2cccnc2)NC(=O)[C@@H](Cc2ccc(Cl)cc2)NC(=O)[C@@H](Cc2ccc3ccccc3c2)NC(C)=O)C(=O)N[C@H](Cc2ccc(NC(N)=O)cc2)C(=O)N[C@@H](CC(C)C)C(=O)N[C@@H](CCCCNC(C)C)C(=O)N2CCC[C@H]2C(=O)N[C@H](C)C(N)=O)cc1` (Ac-[d2Nal][dPhe(4-Cl)][d3Pal]S[Phe(4-NH2)](Methoxycarbamoyl)[dPhe(4-NHCONH2)]L[Lys(iPr)]P[dA]-NH2) displayed an IC50 in assay [1] of 600 pM. In the assay with Rattus norvegicus [2], this compound came in with an Inhibition of more than 80%.
In assay [3], `CC(=O)Nc1ccc(C[C@H](NC(=O)[C@H](CO)NC(=O)[C@@H](Cc2cccnc2)NC(=O)[C@@H](Cc2ccc(Cl)cc2)NC(=O)[C@@H](Cc2ccc3ccccc3c2)NC(C)=O)C(=O)N[C@H](Cc2ccc(NC(C)=O)cc2)C(=O)N[C@@H](CC(C)C)C(=O)N[C@@H](CCCCNC(C)C)C(=O)N2CCC[C@H]2C(=O)N[C@H](C)C(N)=O)cc1` [ACYLINE] had an EC50 of 461 µg/mL (≈ 301 µM). In the assay on Rattus norvegicus [4], the outcome was Active.
On to `CC(=O)N[C@H](Cc1ccc2ccccc2c1)C(=O)N[C@H](Cc1ccc(Cl)cc1)C(=O)N[C@H](Cc1cccnc1)C(=O)N[C@@H](CO)C(=O)N[C@@H](Cc1ccc(NC(=O)[C@@H]2CC(=O)NC(=O)N2)cc1)C(=O)N[C@H](Cc1ccc(NC(N)=O)cc1)C(=O)N[C@@H](CC(C)C)C(=O)N[C@@H](CCCCNC(C)C)C(=O)N1CCC[C@H]1C(=O)N[C@H](C)C(N)=O` [DEGARELIX] (Ac-[d2Nal][dPhe(4-Cl)][d3Pal]S[Phe(4-NH2)](Dihydroorotyl(S))[dPhe(4-NHCONH2)]L[Lys(iPr)]P[dA]-NH2), for which the EC50 in assay [3] was more than 1000 µg/mL. Moreover, in the assay on Rattus norvegicus [5], the Inhibition is more than 80%. In the assay on Rattus norvegicus [4], the outcome was Active.
`CCOCCOCCNC(=O)N[C@H](Cc1ccc2ccccc2c1)C(=O)N[C@H](Cc1ccc(Cl)cc1)C(=O)N[C@H](Cc1cccnc1)C(=O)N[C@@H](CO)C(=O)N[C@@H](Cc1ccc(NC(=O)[C@@H]2CC(=O)NC(=O)N2)cc1)C(=O)N[C@H](Cc1ccc(NC(=O)NOC)cc1)C(=O)N[C@@H](CC(C)C)C(=O)N[C@@H](CCCCNC(C)C)C(=O)N1CCC[C@H]1C(=O)N[C@H](C)C(N)=O` ({NHCH2CH2OCH2CH2OEt-CO}-[d2Nal][dPhe(4-Cl)][d3Pal]S[Phe(4-NH2)](Dihydroorotyl(S))[dPhe(4-NH2)](Methoxycarbamoyl)L[Lys(iPr)]P[dA]-NH2) had an IC50 in assay [1] of 1610 pM. In the assay with Rattus norvegicus [6], this compound came in with an Inhibition of more than 80%.
For the compound `CCOCCOCCNC(=O)Nc1ccc(C[C@H](NC(=O)[C@H](CO)NC(=O)[C@@H](Cc2cccnc2)NC(=O)[C@@H](Cc2ccc(Cl)cc2)NC(=O)[C@@H](Cc2ccc3ccccc3c2)NC(C)=O)C(=O)N[C@H](Cc2ccc(NC(N)=O)cc2)C(=O)N[C@@H](CC(C)C)C(=O)N[C@@H](CCCCNC(C)C)C(=O)N2CCC[C@H]2C(=O)N[C@H](C)C(N)=O)cc1` (Ac-[d2Nal][dPhe(4-Cl)][d3Pal]S[Phe(4-NH2)]([CO-NHCH2CH2OCH2CH2OEt])[dPhe(4-NHCONH2)]L[Lys(iPr)]P[dA]-NH2), the EC50 in assay [3] came to 910 µg/mL (≈ 551 µM). Further, the result in the assay on Rattus norvegicus [4] was Active.
On to `CONC(=O)Nc1ccc(C[C@@H](NC(=O)[C@H](Cc2ccc(NC(=O)[C@@H]3CC(=O)NC(=O)N3)cc2)NC(=O)[C@H](CO)NC(=O)[C@@H](Cc2cccnc2)NC(=O)[C@@H](Cc2ccc(Cl)cc2)NC(=O)[C@@H](Cc2ccc3ccccc3c2)NC(C)=O)C(=O)N[C@@H](CC(C)C)C(=O)N[C@@H](CCCCNC(C)C)C(=O)N2CCC[C@H]2C(=O)N[C@H](C)C(N)=O)cc1` (Ac-[d2Nal][dPhe(4-Cl)][d3Pal]S[Phe(4-NH2)](Dihydroorotyl(S))[dPhe(4-NH2)](Methoxycarbamoyl)L[Lys(iPr)]P[dA]-NH2), for which, in assay [1], the IC50 stood at 510 pM. This compound came in with an Inhibition in the assay with Rattus norvegicus [7] of more than 80%.
On to `CCOCCOCCNC(=O)Nc1ccc(C[C@H](NC(=O)[C@H](CO)NC(=O)[C@@H](Cc2cccnc2)NC(=O)[C@@H](Cc2ccc(Cl)cc2)NC(=O)[C@@H](Cc2ccc3ccccc3c2)NC(=O)NCCOCCOCC)C(=O)N[C@H](Cc2ccc(NC(N)=O)cc2)C(=O)N[C@@H](CC(C)C)C(=O)N[C@@H](CCCCNC(C)C)C(=O)N2CCC[C@H]2C(=O)N[C@H](C)C(N)=O)cc1`, for which the IC50 in assay [1] was found to be 1120 pM. Besides, the EC50 in assay [3] was more than 1000 µg/mL. Further, the result in the assay with Rattus norvegicus [4] was Active.
For `CCOCCOCCNC(=O)N[C@H](Cc1ccc2ccccc2c1)C(=O)N[C@H](Cc1ccc(Cl)cc1)C(=O)N[C@H](Cc1cccnc1)C(=O)N[C@@H](CO)C(=O)N[C@@H](Cc1ccc(NC(=O)NOC)cc1)C(=O)N[C@H](Cc1ccc(NC(N)=O)cc1)C(=O)N[C@@H](CC(C)C)C(=O)N[C@@H](CCCCNC(C)C)C(=O)N1CCC[C@H]1C(=O)N[C@H](C)C(N)=O`, in that order: 2980 pM, 50.6 µg/mL (≈ 30.1 µM) and “Active”.
In assay [1], `CONC(=O)Nc1ccc(C[C@H](NC(=O)[C@H](CO)NC(=O)[C@@H](Cc2cccnc2)NC(=O)[C@@H](Cc2ccc(Cl)cc2)NC(=O)[C@@H](Cc2ccc3ccccc3c2)NC(C)=O)C(=O)N[C@H](Cc2ccc(NC(=O)NOC)cc2)C(=O)N[C@@H](CC(C)C)C(=O)N[C@@H](CCCCNC(C)C)C(=O)N2CCC[C@H]2C(=O)N[C@H](C)C(N)=O)cc1` gave an IC50 of 910 pM. This compound registered an EC50 in assay [3] of 46 µg/mL (≈ 28.8 µM). Besides, the result in the assay with Rattus norvegicus [4] was Active.
Compound `CONC(=O)Nc1ccc(C[C@@H](NC(=O)[C@H](Cc2ccc(NC(=O)NOC)cc2)N(C)C(=O)[C@H](CO)NC(=O)[C@@H](Cc2cccnc2)NC(=O)[C@@H](Cc2ccc(Cl)cc2)NC(=O)[C@@H](Cc2ccc3ccccc3c2)NC(C)=O)C(=O)N[C@@H](CC(C)C)C(=O)N[C@@H](CCCCNC(C)C)C(=O)N2CCC[C@H]2C(=O)N[C@H](C)C(N)=O)cc1` showed an IC50 in assay [1] of 700 pM. In assay [3], this compound had an EC50 of 43.1 µg/mL (≈ 26.8 µM). Besides, the result in the assay with Rattus norvegicus [4] was Active.

A word on the IC50: it is the concentration at which inhibition is half-maximal. For orientation: Inhibition means how much of the control response was suppressed. High values mean a strong effect, low ones a weak effect. The EC50 is the concentration giving half of the maximal effect. Read a low EC50 as greater potency.
